Values joined by “and” are separate entries in the source; they are usually repeats but may differ in a detail not shown here. Equal values may be shown once. The whole screen tested about 360,000 compounds, of which about 950 (0.26%) were called active.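 How the source made its calls: active means inhibition above a per-plate limit, mean inhibition of low control wells plus 3 SD (cut at about 25% in these data); inactive means the rest.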 Only a selection was taken, and actives are over-represented in it overall. Where a structure was tested more than once in an assay, its records may differ in their call.
target: ADP-ribosylation factor GTPase-activating protein 1 (Rattus norvegicus) (UniProt Q62848); experiment: blockers of ARFGAP1-stimulated ARF1 GTP hydrolysis – biochemical, fluorescence polarization, GDP tracer, primary screen (AID 651572); details: GDP FP detection, at 16.5 µM, stronger effect = higher value;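 further: 0% = DMSO wells with enzyme and 100% = wells lacking Arfgap1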
Summary of the method: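 Assay system: purified rat His6-Arfgap1 residues 1-136 (GAP domain); Reagent: human Δ17 ARF1 bound to GTP; Dosing: 16.5 µM single point, 1.26% DMSO; Times: GTP hydrolysis reaction 2 h at 25 °C; Signal: FP, GDP Alexa 633 tracer displaced from anti-GDP antibody, 620/688 nm; Measure: % inhibition from polarization.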

Sequence of ADP-ribosylation factor GTPase-activating protein 1 (Rattus norvegicus) (Q62848 1-136 limits assumed): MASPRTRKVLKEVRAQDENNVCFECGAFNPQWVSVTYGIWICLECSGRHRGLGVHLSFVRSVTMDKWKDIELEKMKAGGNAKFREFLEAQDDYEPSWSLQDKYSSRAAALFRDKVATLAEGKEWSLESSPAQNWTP

inhibition, -2.58% (inactive) and 25.1% (active):
C#C[C@]1(O)CC[C@H]2[C@@H]3CCC4=CC(=O)CC[C@@H]4[C@H]3CC[C@@]21CC

inhibition, active:
COc1ccc(Cl)cc1NC(=O)Cn1nc(-c2ccc(C)cc2)n(C)c1=S 41.6%, O=C(NC1CCCCC1)c1ccc(CNc2c(N3CCOCC3)c(=O)c2=O)cc1 26.4%, COc1ccc(C(N)c2csc(NC(=O)Nc3cccc(C(F)(F)F)c3)n2)cc1 (stereo not drawn) 26.1%, O=C(Nc1cccc(-c2nc3ccccc3[nH]2)c1)c1ccc(C(=O)Nc2cccc(-c3nc4ccccc4[nH]3)c2)cc1 47.5%, CCn1c(SCc2cc(=O)n3ccsc3n2)nc2ccccc21 26.2%, COc1ccc(CNC(=O)C(Cc2ccccc2)n2cccc2)cc1 (stereo not drawn) 33.6%, Cc1ccc2nc(SCC(=O)N3CC(C)OC(C)C3)nc(=O)n2c1 (stereo not drawn) 83.6%, O=C(CCc1ccccc1)Nc1ncc([N+](=O)[O-])s1 29%, COC(=O)c1cc2c(c3c4ccccc4n(S(=O)(=O)c4cccc(C)c4)c13)C(=O)N(Cc1ccccc1)C2 46.8%, CCO[C@@H]1OC(C(N)=O)=C[C@H](c2ccc(Br)cc2)[C@H]1CCCO 37%, c1ccc(-c2cc(-c3nnc4sc(-c5ccccn5)nn34)[nH]n2)cc1 37.4%, CCOC(=O)C1CCN(C(c2cc3cc(C)cc(C)c3[nH]c2=O)c2nnnn2C2CCCCC2)CC1 (stereo not drawn) 38.1%

inhibition, inactive:
Oc1cccc2ccc(/C=C/c3ccc(Br)s3)nc12 9.22%, Cc1[nH]nc2c1C(c1ccc(Br)cc1)NC2=O (stereo not drawn) 2.74%, Cc1nc(NC(=O)C(C)(C)C)sc1[N+](=O)[O-] -3.35%, CC(=O)Nc1ccc(S(=O)(=O)Nc2nccc(/C=C/c3ccccc3F)n2)cc1 -5.08%, CCCCOCC1CN(CCCC)S(=O)(=O)c2c(Oc3ccc(F)cc3)cccc2O1 (stereo not drawn) -16.2%, COc1cc(C2C(C(=O)c3ccco3)=C(O)C(=O)N2c2cc(C)on2)ccc1OCc1ccccc1 (stereo not drawn) -0.46%, O=C(Nc1ccccc1)c1cc2ccccc2[nH]1 -4.92%, C=CCN=C1NC(c2cccc(C(F)(F)F)c2)C(C(=O)OC)=C(C)N1C (stereo not drawn) -13.8%, COC(=O)C1=C(C)N(Cc2cccc(C(F)(F)F)c2)C(=NCc2ccccc2)NC1c1ccccc1C(F)(F)F (stereo not drawn) 18.8%, CN[C@H]1C[C@H]2c3[nH]c4c(-c5ccccc5)cccc4c3CCN2C(=O)[C@H]1[C@H](C)O 6.11%, C[C@H](O)[C@@H]1CN2CCc3ccc(-c4ccc5c(c4)OCO5)cc3[C@@H]2C[C@@H]1N(C)C(=O)C1CCCCC1 -7.53%, CC(=O)c1cccc(-c2cnc3c(NC=O)cc(-c4ccccc4Oc4ccccc4)cn23)c1 -2.03%, O=C(CN1CCN(c2ccccn2)CC1)NCc1cccs1 19.2%, COC(=O)C1=C(C)N(Cc2cccc(C(F)(F)F)c2)C(=NCc2cccc(C(F)(F)F)c2)NC1c1ccccc1C(F)(F)F (stereo not drawn) 18.5%, COC(=O)Cc1nnn2c1[C@H](C)[C@@H](OC)c1cc(Br)ccc1-2 -3.05%, Cc1noc(C)c1NC(=O)Nc1ccc2c(c1)C(=O)N([C@H](C)CO)C[C@H](C)[C@H](CN(C)Cc1ccncc1)OCCCC[C@@H](C)O2 7.37%, COc1ccc(SSc2ccc(OC)cc2C(=O)O)c(C(=O)O)c1 -0.05%, COc1ccccc1OCC(=O)OCc1cc(-c2ccco2)on1 -14.7%, COC(=O)C1=C(C)N(Cc2cccc(C(F)(F)F)c2)C(=NCc2ccccc2)NC1c1ccc(Cl)cc1 (stereo not drawn) -7.39%, CC(C)(C)C(c1nc2ccccc2[nH]1)n1c(Cc2csc3ccccc23)nc2ccccc21 (stereo not drawn) 0.81%, COC(=O)C1=C(C)N(Cc2ccccc2C(F)(F)F)C(=NCc2ccc(OC)cc2)NC1c1cccc(C(F)(F)F)c1 (stereo not drawn) 10.9%, COC(=O)N1Cc2ccnnc2CC1c1ccccc1Br (stereo not drawn) 0.38%, COc1ccc(-c2ccccc2C2Cc3nnccc3CN2C(=O)Nc2ccccc2)cc1 (stereo not drawn) 0.85%, O=C(NCCCN1CCOCC1)c1cnn2c(-c3ccccc3)cc(-c3ccccc3)nc12 -2.5%, CC(C)CNc1cccc2c1S(=O)(=O)N[C@H](CC(C)C)CO2 2.08%, CC(C)c1ccc(/C=C/C(=O)NCCCN2CCOCC2)cc1 -5.51%, O=C1[C@@H](c2ccccc2)[C@@H](c2ccccc2)N1c1ccccc1 -3.37%, COc1ccccc1-c1ccc([C@@H]2C[C@H]3[C@H](CON3C)CN2S(=O)(=O)c2cc(Cl)cc(Cl)c2)cc1 5.63%, COc1ccccc1CCn1cnc(-c2ccccc2)c1C(C)C 2.03%, COc1ccc(CNC(=O)C2CCN(C(=O)c3ccccc3)CC2)cc1 -4.15%, O=C(CN1CCN(c2ccc(Cl)cc2)CC1)NCc1cccs1 -5.05%, CC[C@H](C)[C@H]1CNC(=O)C(=O)N1CC1CCN(CCc2ccc(OC)c(OC)c2)CC1 4.8%, COc1ccc(Cl)cc1NC(=O)CN1CCN(C(=O)N2CCOCC2)CC1 15%, O=C(Nc1c(Cl)c(C2CC2)nn1-c1ccccc1)C(Cl)(Cl)Cl 1.34%, C=CCSc1nnc(N2C(=O)C(O)=C(C(=O)c3ccco3)C2c2ccc(F)cc2)s1 (stereo not drawn) -2.87%, CCOC(=O)Cn1c2c(n(-c3ccc(F)cc3)c1=O)C=C(c1ccccc1)[C@@H](C)C(C(=O)N(C)C1CCCCC1)=C2 -3.57%, O=C(N[C@H](Cc1ccccc1)C(=O)N1CCCN(Cc2cccs2)CC1)[C@H]1O[C@@H](n2ccc(=O)[nH]c2=O)[C@H](O)[C@@H]1O 17.7%, O=C(CCc1ccccc1)Nc1nn[nH]n1 11.2%, O=C(NCc1ccccc1)[C@H]1CCCN1C(=O)[C@@H]1CCCN1C(=O)c1ccc(Cl)cc1Cl 11.1%, COc1cccc(CNc2nc(NCc3cccs3)nc3ccsc23)c1 2.65%, Cc1cc(C)c2[nH]c(=O)c(C(c3nnnn3Cc3ccc4c(c3)OCO4)N3CCCC3)cc2c1 (stereo not drawn) 6.09%, COc1ccc(NC(=O)c2ccc(C#CC(C)(C)O)cc2)cc1 -7.91%, OC(c1ccccc1)(c1ccccc1)C1CCN(CCCOc2ccc(-c3ccsc3)cc2)CC1 15.6%, O=C(C(=O)N1CCC(CNS(=O)(=O)Cc2ccccc2)CC1)c1cc2ccccc2o1 10.3%, Cc1ccc2nc(-c3ccc(CN4CCC(n5cc(-c6ccccc6)[nH]c5=O)CC4)cc3)c(-c3ccccc3)nc2c1 8.03%, COC(=O)[C@]12C[C@H](CC(=O)NCCc3ccccc3OC)C(=O)N(Cc3ccccc3)C1=C[C@H](C(C)C)O[C@@H]2C1CC1 -5.59%, CCOc1ccccc1C(=O)N1CCC[C@@H]1C(=O)N1CCC[C@H]1C(=O)NCc1ccccc1 2.51%, Nc1ncnc2c1ncn2C1OC(CO)CC1O (stereo not drawn) 3.3%, CCc1c(-c2ccccc2OC)ncn1CCc1ccccc1OC 2.34%, COC(=O)[C@]12C[C@H](CC(=O)NCc3cccc(C(F)(F)F)c3)C(=O)N(Cc3ccc4c(c3)OCO4)C1=C[C@H](COCc1ccccc1)O[C@@H]2C 5.08%, COC(=O)c1c(-c2ccc(OC)cc2)c2c(c3c4cc(OC)ccc4n(S(=O)(=O)c4ccc(F)cc4)c13)C(=O)N(C)C2 -3.49%, Cc1cc(NCCc2c[nH]c3ccccc23)ccc1Oc1cccnc1 4.98%, N#Cc1cccc(C(=O)NCC2CCN(C(=O)C(=O)c3cc4ccccc4o3)CC2)c1 8.35%, COc1ccc(/C=C/C(=O)OCC(=O)NC2CCCCCC2)cc1OC -8.52%, N#Cc1ccc(OCCCN2CCC(C(O)(c3ccccc3)c3ccccc3)CC2)c(F)c1 -2.6%, NC(=O)c1ncn([C@@H]2O[C@H](C(=O)O)[C@@H](O)[C@H]2O)n1 -10.5%, CCCCCCCCN1C(=O)[C@@H](CC(=O)NCc2ccccc2)C[C@@]2(C(=O)OC)C1=C[C@H](C(C)(C)C)O[C@@H]2C 1.82%, CCOC(=O)C1=C(C(=O)OCC)C2N(Cc3ccc(C#N)cc3)c3ccccc3[C@@]23C[C@@H](C(=O)OC)N(S(=O)(=O)c2ccc(F)cc2)C3=N1 (stereo partly drawn) 6.03%, O=S(=O)(c1cccs1)N1CCCc2nc(-c3ccc(Br)cc3)ccc21 -3.29%, COc1ccc(NC(=O)CSc2nc(N)c(-c3ccccc3)c(=O)[nH]2)cc1 5.45%, COc1cccc(CC(=O)N2CCN(C(=O)C(=O)c3cccc(C(F)(F)F)c3)CC2)c1 -7.68%, CN1C(=O)C(Br)(Br)CC1c1cccnc1 (stereo not drawn) 15.5%, Cc1ccc2nc(SCC(=O)Nc3cccc4ccccc34)nc(=O)n2c1 8.63%, CC1CCN(C(=O)c2ncn3c2C(=O)N[C@@H](C)C3)CC1 5.31%, O=C(NCc1ccc(F)cc1)C1CCC(CNc2c(N3CCOCC3)c(=O)c2=O)CC1 (stereo not drawn) 2.8%
